Measured values taken from ChEMBL document CHEMBL1287641, “Synthesis, characterization and anti-microbial studies of some novel 2,4-disubstituted thiazoles” (2010).
Converted amounts (≈) assume the structure as drawn. The source made the active and inactive calls. No cut-off for these calls is given here.

Columns and labels:
[1] = test system: Staphylococcus aureus; assay: Antibacterial activity against Staphylococcus aureus after 16 hrs by serial dilution method; format: functional
Summary of the method: (§1)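 Broth tube serial dilution MIC. Test compounds were stocked at 1 mg/mL in DMF and twofold diluted in trypticase soya broth across six tubes. Each organism was grown 6 h at 37 °C, adjusted to […] (10⁸ cfu/mL) and diluted to 10⁵ cfu/mL; 1 mL was added per tube. Tubes were incubated 16 h at 37 °C. MIC was read as the concentration giving no visible growth. Inoculum and broth controls were included.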

[2] = test system: Escherichia coli; assay: Antibacterial activity against Escherichia coli after 16 hrs by serial dilution method; format: functional; summary of the method: as §1
[3] = test system: Pseudomonas aeruginosa; assay: Antibacterial activity against Pseudomonas aeruginosa after 16 hrs by serial dilution method; format: functional; summary of the method: as §1
[4] = test system: Bacillus subtilis; assay: Antibacterial activity against Bacillus subtilis after 16 hrs by serial dilution method; format: functional; summary of the method: as §1
[5] = test system: Staphylococcus aureus; assay: Antibacterial activity against Staphylococcus aureus at 1.6125 to 50 ug/ml after 16 hrs by serial dilution method; format: functional, organism-based; summary of the method: as §1
[6] = test system: Pseudomonas aeruginosa; assay: Antibacterial activity against Pseudomonas aeruginosa at 1.6125 to 50 ug/ml after 16 hrs by serial dilution method; format: functional, organism-based; summary of the method: as §1
[7] = test system: Escherichia coli; assay: Antibacterial activity against Escherichia coli at 1.6125 to 50 ug/ml after 16 hrs by serial dilution method; format: functional, organism-based; summary of the method: as §1
[8] = test system: Bacillus subtilis; assay: Antibacterial activity against Bacillus subtilis at 1.6125 to 50 ug/ml after 16 hrs by serial dilution method; format: functional, organism-based; summary of the method: as §1

SMILES | MIC [1] [µg/mL] | MIC [2] [µg/mL] | MIC [3] [µg/mL] | MIC [4] [µg/mL] | Activity [5] | Activity [6] | Activity [7] | Activity [8]
CO/N=C(\C(=O)N[C@@H]1C(=O)N2C(C(=O)O)=C(CSc3nc(=O)c(O)nn3C)CS[C@H]12)c1csc(N)n1 [CEFTRIAXONE] | 3.12 (≈ 5.63 µM) | 1.61 (≈ 2.91 µM) | 1.61 (≈ 2.91 µM) | 1.61 (≈ 2.91 µM) |  |  |  | 
O=c1oc2ccccc2cc1-c1csc(N/N=C/c2c[nH]nc2-c2cc(Cl)sc2Cl)n1 | 1.61 (≈ 3.3 µM) | 3.12 (≈ 6.4 µM) | 1.61 (≈ 3.3 µM) | 1.61 (≈ 3.3 µM) |  |  |  | 
Clc1ccc(-c2csc(N/N=C/c3c[nH]nc3-c3cc(Cl)sc3Cl)n2)c(Cl)c1 | 3.12 (≈ 6.39 µM) | 1.61 (≈ 3.3 µM) | 1.61 (≈ 3.3 µM) | 1.61 (≈ 3.3 µM) |  |  |  | 
CSc1ccc(-c2n[nH]cc2/C=N/Nc2nc(-c3cc4cc(Br)ccc4oc3=O)cs2)cc1 |  |  |  |  | inactive | inactive | inactive | inactive
O=c1oc2ccccc2cc1-c1csc(N/N=C/c2c[nH]nc2-c2ccc(-c3ccccc3)cc2)n1 |  |  |  |  | inactive | inactive | inactive | inactive
CSc1ccc(-c2n[nH]cc2/C=N/Nc2nc(-c3cc4ccccc4oc3=O)cs2)cc1 |  |  |  |  | inactive | inactive | inactive | inactive
O=c1oc2ccc(Br)cc2cc1-c1csc(N/N=C/c2c[nH]nc2-c2cc(Cl)sc2Cl)n1 | 1.61 (≈ 2.84 µM) | 1.61 (≈ 2.84 µM) | 1.61 (≈ 2.84 µM) | 1.61 (≈ 2.84 µM) |  |  |  | 
Clc1ccc(-c2csc(N/N=C/c3c[nH]nc3-c3ccc(Cl)cc3Cl)n2)c(Cl)c1 | 3.12 (≈ 6.47 µM) | 50 (≈ 103 µM) |  |  |  | inactive |  | inactive
O=c1oc2ccc(Br)cc2cc1-c1csc(N/N=C/c2c[nH]nc2-c2ccc(Cl)cc2Cl)n1 | 3.12 (≈ 5.57 µM) | 1.61 (≈ 2.87 µM) | 1.61 (≈ 2.87 µM) | 3.12 (≈ 5.57 µM) |  |  |  | 
O=c1oc2ccccc2cc1-c1csc(N/N=C/c2c[nH]nc2-c2ccc(Cl)cc2Cl)n1 | 3.12 (≈ 6.48 µM) | 1.61 (≈ 3.34 µM) | 1.61 (≈ 3.34 µM) | 1.61 (≈ 3.34 µM) |  |  |  | 
CSc1ccc(-c2n[nH]cc2/C=N/Nc2nc(-c3ccc(Cl)cc3Cl)cs2)cc1 |  | 50 (≈ 109 µM) | 50 (≈ 109 µM) | 50 (≈ 109 µM) | inactive |  |  | 
O=c1oc2ccc(Br)cc2cc1-c1csc(N/N=C/c2c[nH]nc2-c2ccc(-c3ccccc3)cc2)n1 |  |  |  |  | inactive | inactive | inactive | inactive
Clc1ccc(-c2csc(N/N=C/c3c[nH]nc3-c3ccc(-c4ccccc4)cc3)n2)c(Cl)c1 |  |  |  |  | inactive | inactive | inactive | inactive
